Results pooled from the literature.
Compare with care: the assays were run in different laboratories.
Target: Ankyrin repeat and protein kinase domain-containing protein 1 (ANKK1, Homo sapiens, UniProt Q8NFD2)
One construct used (Q8NFD2 1-765): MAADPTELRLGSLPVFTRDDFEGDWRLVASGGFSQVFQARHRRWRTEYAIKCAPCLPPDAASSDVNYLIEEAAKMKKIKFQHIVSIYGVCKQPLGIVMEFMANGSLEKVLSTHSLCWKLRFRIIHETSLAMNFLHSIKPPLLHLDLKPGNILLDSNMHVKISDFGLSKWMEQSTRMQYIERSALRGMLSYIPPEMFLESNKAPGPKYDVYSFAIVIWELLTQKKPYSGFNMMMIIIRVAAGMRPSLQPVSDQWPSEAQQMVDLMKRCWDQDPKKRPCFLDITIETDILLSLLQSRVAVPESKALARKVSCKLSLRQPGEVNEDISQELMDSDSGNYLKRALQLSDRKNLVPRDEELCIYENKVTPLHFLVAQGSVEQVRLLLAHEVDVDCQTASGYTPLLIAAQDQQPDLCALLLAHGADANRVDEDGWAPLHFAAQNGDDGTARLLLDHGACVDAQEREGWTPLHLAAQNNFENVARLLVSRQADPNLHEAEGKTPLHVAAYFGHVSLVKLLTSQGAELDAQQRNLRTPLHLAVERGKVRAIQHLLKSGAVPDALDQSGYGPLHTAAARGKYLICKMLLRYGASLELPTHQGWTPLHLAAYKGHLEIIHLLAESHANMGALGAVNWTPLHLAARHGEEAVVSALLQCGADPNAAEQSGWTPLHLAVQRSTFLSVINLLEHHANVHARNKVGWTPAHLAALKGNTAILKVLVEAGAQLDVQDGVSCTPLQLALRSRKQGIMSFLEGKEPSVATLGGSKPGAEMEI

Structure (SMILES) | test | setting | remaining binding [%]
C[C@@H](c1ccc(-n2cnc3c(N)ncnc32)cc1)N1CCc2nn(C)c(Cc3ccccc3)c2C1=O | binding, competition with immobilised ligand | 0.1 µM | 85
c1cncc(-c2cccc(Nc3nccc(NC4CCCCC4)n3)c2)c1 | binding, competition with immobilised ligand | 10 µM | 47
O=C(NCCCN1CCOCC1)c1ccc(Nc2nccc(-c3cc4ccccc4s3)n2)cc1 | binding, competition with immobilised ligand | 1 µM | 71
CCN1CCN(Cc2ccc(C(=O)Nc3ccc(C)c(Oc4ccc5c(c4)CC(=O)N5)c3)cc2C(F)(F)F)CC1 | binding, competition with immobilised ligand | 1 µM | 100
CNC(=O)[C@@H]1CC[C@@H](n2c(-c3ccc4cnccc4c3)nc3ccc(C(=O)NCc4cccc(C(N)=O)c4)cc32)C1 | binding, competition with immobilised ligand | 1 µM | 100
CC1=C(C#N)C(c2ccc3c(c2)c(NC(=O)c2ccccc2C)nn3C)C(C#N)=C(C)N1 | cell-free assay, competition with immobilised ligand | 1 µM | 92
O=C(c1ccc(Nc2ncc(Cl)c(-c3cc4ccccc4s3)n2)cc1)N1CCC(N2CCCC2)CC1 | binding, competition with immobilised ligand | 1 µM | 62
O=C(NCC1CCOCC1)c1n[nH]cc1NC(=O)c1c(F)cccc1F | binding, competition with immobilised ligand | 1 µM | 66
COc1ccnn2ncc(-c3ccnc(N(C)C)n3)c12 | binding | 1 µM | 78
Cc1cnc(Nc2ccc(C(=O)N3CCC(N4CCCC4)CC3)cc2)nc1-c1cc2ccccc2s1 | binding, competition with immobilised ligand | 1 µM | 62
CCC(=O)N[C@@H]1CC[C@H](C(=O)N(C)c2ccc(-c3nc4ccccc4o3)cc2)C1 | cell-free assay, competition with immobilised ligand | 1 µM | 100
COc1ncc2cc3ccccc3nc2c1C#N | cell-free assay, competition with immobilised ligand | 5 µM | 100
C[C@@H]1CN(c2cc(-c3n[nH]c4ccc(OC5(C)CC5)cc34)ncn2)C[C@H](C)O1 | cell-free assay, competition with immobilised ligand | 0.1 µM | 79
c1cnn2ncc(-c3ccnc(N4CCC45COC5)n3)c2c1 | binding | 1 µM | 72
COc1ccc2cc(OCC3(C(=O)O)CN(C(=O)c4ccc(F)cc4)C3)ccc2c1 | cell-free assay, competition with immobilised ligand | 1 µM | 86
N[C@@H]1CCN(c2nccc(-c3cnn4ncccc34)n2)C1 | binding | 1 µM | 100
O=C(O)[C@H]1[C@H](Cn2nnc3ccccc3c2=O)CC[C@@H]1C(=O)c1ccc(OCCC2CCOCC2)cc1 | cell-free assay, competition with immobilised ligand | 1 µM | 100
C[C@H]1CCN(c2nccc(-c3cnn4ncccc34)n2)C1 | binding | 1 µM | 83
C[C@@]1(Cc2ccc(C#N)cc2)C(=O)N(c2cc(Cl)cc(Cl)c2)c2ncc(C(=O)NC3(c4nc(C5CCC5)no4)CC3)n21 | cell-free assay, competition with immobilised ligand | 1 µM | 100
F[C@@H]1CCN(c2nccc(-c3cnn4ncccc34)n2)C1 | binding | 1 µM | 100
